pIC50: −log10 of the molar value. Active and inactive are the calls of the source. The calls are words filed in the database; no cut-off is given here.
Legend:
[1] = Cytotoxicity against human HUVEC cells assessed as cell viability at 9 to 150 uM after 24 hrs by MTT assay relative to control; type: cell-based; conditions: read-out: Activity
Method in brief: (§1)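 Hep3B hepatoma, PC-3 prostate cancer and HUVEC (healthy control) cells were exposed to nitro compounds at 150, 75, 38, 19 and 9 µM for 24 h and 48 h. Viability was read by MTT assay, and IC50 values were derived from the growth inhibition curves.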

[2] = system: Hep 3B2; experiment: Cytotoxicity against human Hep3B cells assessed as cell viability after 24 hrs by MTT assay; type: functional, cell-based; method in brief: as §1
[3] = molecular target: T1, Putative nitroreductase (Staphylococcus saprophyticus subsp. saprophyticus (strain ATCC 15305 / DSM20229 / NCIMB 8711 / NCTC 7292 / S-41), UniProt Q4A0P1); experiment: Substrate activity at Staphylococcus saprophyticus nitroreductase NtrB assessed as Kcat/Km using NADH as cofactor in Tris-Cl buffer at pH 7.5 by HPLC analysis relative to CB1954/NfsB; type: ADME
T1 sequence (Q4A0P1 whole entry): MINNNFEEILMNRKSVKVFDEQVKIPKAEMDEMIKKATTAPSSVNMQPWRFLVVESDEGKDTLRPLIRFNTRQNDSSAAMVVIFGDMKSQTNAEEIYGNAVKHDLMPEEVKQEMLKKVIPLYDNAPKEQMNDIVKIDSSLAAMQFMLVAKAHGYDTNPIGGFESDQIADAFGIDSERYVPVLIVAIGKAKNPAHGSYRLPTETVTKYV

[4] = molecular target: T1, Putative nitroreductase; experiment: Substrate activity at Staphylococcus saprophyticus nitroreductase expressed in Escherichia coli BL21 (DE3) assessed as retention time by HPLC analysis; type: ADME
[5] = system: Hep 3B2; experiment: Cytotoxicity against human Hep3B cells assessed as cell viability at 9 to 150 uM after 48 hrs by MTT assay relative to control; type: functional; method in brief: as §1
[6] = Cytotoxicity against human HUVEC cells assessed as cell viability at 9 to 150 uM after 48 hrs by MTT assay relative to control; type: cell-based; conditions: read-out: Activity; method in brief: as §1
[7] = system: PC-3; experiment: Cytotoxicity against human PC3 cells assessed as cell viability at 9 to 150 uM after 48 hrs by MTT assay relative to control; type: functional; method in brief: as §1
[8] = system: PC-3; experiment: Cytotoxicity against human PC3 cells assessed as reduction in cell viability after 48 hrs by SRB assay; type: functional, cell-based
Method in brief: (§2)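 Compounds were reduced outside the cells by purified His-tag (Ni column) Ssap-NtrB. The reaction mix held 600 µM NADH and compound (150, 39, 9 µM, or 180, 18, 1.8 nM) and was applied to PC-3 cells. Controls were compound alone in 25 mM Tris/HCl pH 7.5, and enzyme alone at 31 µg/mL. After 48 h, SRB absorbance was read at 492 nm and converted to % viability.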

[9] = system: PC-3; experiment: Cytotoxicity against human PC3 cells assessed as cell viability at 9 to 150 uM after 24 hrs by MTT assay relative to control; type: functional; method in brief: as §1
[10] = system: Hep 3B2; experiment: Cytotoxicity against human Hep3B cells assessed as cell viability at 9 to 150 uM after 24 hrs by MTT assay relative to control; type: functional; method in brief: as §1
[11] = system: Hep 3B2; experiment: Cytotoxicity against human Hep3B cells assessed as cell viability after 48 hrs by MTT assay; type: functional, cell-based; method in brief: as §1
[12] = molecular target: T1, Putative nitroreductase; experiment: Substrate activity at Staphylococcus saprophyticus nitroreductase NtrB assessed as enzyme specific activity using NADH as cofactor in Tris-Cl buffer at pH 7.5 by HPLC analysis; type: ADME
[13] = system: PC-3; experiment: Cytotoxicity against human PC3 cells […] Staphylococcus saprophyticus nitroreductase NtrB assessed as reduction in cell viability in presence of NADH as cofactor after 48 hrs by SRB assay; type: functional, cell-based; conditions: PC-3, 48 h; method in brief: as §2
[14] = system: PC-3; experiment: Cytotoxicity against human PC3 cells […] Staphylococcus saprophyticus nitroreductase NtrB assessed as cell viability at 150 uM in presence of NADH as cofactor after 48 hrs by SRB assay relative to control; type: functional; conditions: PC-3, 48 h, read-out: Activity; method in brief: as §2

Structure (SMILES) | viability at 24 h, up to 150 µM [1] [%] | pIC50 [2] | fold change (FC) [3] | Retention_time [4] [min] | Activity [5] | viability at 48 h, up to 150 µM [6] [%] | Activity [7] [%] | Activity [8] | Activity [9] [%] | Activity [10] | pIC50 [11] | Activity [12] [U/mg] | pIC50 [13] | viability at 150 µM [14] [%]
CCC(=O)Nc1cc(N2CCOCC2)c([N+](=O)[O-])cc1[N+](=O)[O-] | 51 to 80 | 4.04 | 4.73 | 20.95 | 51 - 80% | 51 to 80 | – | – | – | – | – | – | – | –
O=[N+]([O-])c1ccc(Nc2cc(F)cc(F)c2)c([N+](=O)[O-])c1 | 51 to 80 | – | – | 17.74 | – | 51 to 80 | >80 | inactive | >80 | >80% | 4.05 | – | – | –
COCCC(=O)Oc1cc(N2CCOCC2)c([N+](=O)[O-])cc1[N+](=O)[O-] | 51 to 80 | – | – | – | >80% | 51 to 80 | – | – | – | >80% | – | – | – | –
CC(C)CC(=O)Nc1cc(N2CCOCC2)c([N+](=O)[O-])cc1[N+](=O)[O-] | 51 to 80 | 3.82 | – | 24.16 | 51 - 80% | 51 to 80 | – | – | – | – | – | – | – | –
O=[N+]([O-])c1cc([N+](=O)[O-])c(Nc2ccc(S(=O)(=O)O)cc2)cc1Nc1ccc(S(=O)(=O)O)cc1 | > 80 | – | 2.37 | 4.4 | – | > 80 | >80 | – | >80 | 51 - 80% | 4.14 | 2.12 | – | –
CC(C)CC(=O)Oc1cc(N2CCOCC2)c([N+](=O)[O-])cc1[N+](=O)[O-] | 51 to 80 | – | – | 24.6 | >80% | 51 to 80 | – | – | – | >80% | – | – | – | –
O=[N+]([O-])c1ccc(N2CCOCC2)c([N+](=O)[O-])c1 | > 80 | – | 1.25 | 19.38 | 51 - 80% | > 80 | >80 | inactive | >80 | >80% | – | – | < 3.82 | 50
O=[N+]([O-])c1ccc(N2CCC[C@H]2CO)c([N+](=O)[O-])c1 | > 80 | – | – | 15.1 | >80% | > 80 | – | inactive | – | >80% | – | – | < 3.82 | 50
CCNc1ccc([N+](=O)[O-])cc1[N+](=O)[O-] | > 80 | – | – | 16.92 | 51 - 80% | > 80 | >80 | inactive | >80 | 51 - 80% | – | – | 5.19 | –

— ChEMBL document CHEMBL4376859, “Prodrugs for nitroreductase-based cancer therapy-3: Antitumor activity of the novel dinitroaniline prodrugs/Ssap-NtrB enzyme suicide gene system: Synthesis, in vitro and in silico evaluation in prostate cancer” (Eur J Med Chem, 2020)
